MsrA inhibitor = inhibitors of bovine MsrA; purified bovine MsrA, absorbance read-out; inhibition, % at 15.5 µM; 0.75% of 360,000 active; in the data active = inhibition above about 4.5%
PKA-R1A activ = activates the PKA-R1A holoenzyme complex | P00514+P68181 | PKA-R1A dissociation, Cy5-IP20 fluorescence polarization; scaled: DMSO 0%, 113 µM cGMP 100% | activation, % at 11.4 µM | 0.083% of 340,000 active | AID 504707;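 active = percent activation above the mean of all tested compounds plus 3 SD, cut at about 19% in these data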;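 note: higher means more PKAc released from R1A so a rise in polarization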
PKA-R2B act = activates the human PKA-R2B holoenzyme complex; P22694+P31323; PKA-R2B holoenzyme dissociation, Cy5-IP20 fluorescence polarization; R2B truncated from residue 108, S112A mutant; 0% DMSO only, 100% 113 µM cGMP; activation, % at 11.4 µM; 0.079% of 340,000 active; AID 504700;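 active = activation above a cutoff set at the mean over all compounds plus 3 SD, cut at about 18% in these data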;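 note: higher means more holoenzyme dissociation and a rise in polarization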
Target sequence (P31323 whole entry, looked up, other chains not shown, the tested form may be a part): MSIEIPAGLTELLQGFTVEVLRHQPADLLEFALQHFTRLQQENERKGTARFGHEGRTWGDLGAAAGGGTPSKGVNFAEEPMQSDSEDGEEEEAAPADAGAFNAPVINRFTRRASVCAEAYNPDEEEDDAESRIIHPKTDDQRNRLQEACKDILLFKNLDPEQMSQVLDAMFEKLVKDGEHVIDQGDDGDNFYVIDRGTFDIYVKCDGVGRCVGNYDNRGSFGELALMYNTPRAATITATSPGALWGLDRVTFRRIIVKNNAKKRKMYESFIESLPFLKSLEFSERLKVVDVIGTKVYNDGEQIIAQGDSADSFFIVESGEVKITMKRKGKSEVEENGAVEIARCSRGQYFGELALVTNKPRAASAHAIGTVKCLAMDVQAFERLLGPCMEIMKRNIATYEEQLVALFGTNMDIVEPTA
VIM-2 inhibitor = inhibitors of Pseudomonas aeruginosa VIM-2 metallo-beta-lactamase; purified VIM-2, nitrocefin hydrolysis, epi-absorbance fluorescence; inhibition, % at 5.6 µM; 0.89% of 290,000 active; AID 1527;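 active = inhibition above the mean of all tested compounds plus 3 SD, cutoff set per screening run, cut at about 7.5% in these data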;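 note: red hydrolysis product quenches plate fluorescence so inhibitors raise well fluorescence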
MsrA act = activates bovine MsrA enzyme | AID 602163 | purified bovine MsrA, absorbance read-out | activation, % at 10.6 µM | 0.3% of 360,000 active; in the data active = activation above about 7.5%
IMP-1 inh = inhibitors of Pseudomonas aeruginosa IMP-1 metallo-beta-lactamase; AID 1556; purified IMP-1, nitrocefin hydrolysis, epi-absorbance fluorescence; 0.45% of 290,000 active; inhibition, % at 5.6 µM;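 active = inhibition above the mean plus 3 SD of all compounds in the same screening run, cut at about 4.5% in these data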
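System – purified recombinant IMP-1 beta-lactamase · Input – IMP-1 dispensed at 0.2 nM · Timing – 15 min preincubation plus 25 min reaction at 25 °C · Signal – Epi-absorbance fluorescence, 480 nm excitation, 530 nm emission · Measure – percent IMP-1 inhibition derived from blank-referenced optical density · Controls – Enzyme-plus-DMSO low control, enzyme-free DMSO high control · Replication – singlicate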
A number is an active result; n = inactive; x = no result shown. Sampled rows, rich in hits. Any-hit rate of the full collection: about 2.1%.

SMILES | MsrA inhibitor | PKA-R1A activ | PKA-R2B act | VIM-2 inhibitor | MsrA act | IMP-1 inh
CCc1cccc(CC)c1N1C(=O)CSCC1=O | n | n | n | x | n | x
COc1cc(/C=N/NC(=O)c2ccc3c(c2)OCCO3)c(Br)c(Br)c1O | n | n | n | n | n | n
CN(C)S(=O)(=O)c1cccc(NC(=S)Nc2cccc3cnccc23)c1 | n | n | n | 11.9 | n | n
N=c1c(C(=O)NCCN2CCOCC2)cc2c(=O)n3ccccc3nc2n1CCCN1CCOCC1 | n | n | n | n | n | n
Cc1ccc(S(=O)(=O)N2C(=S)SCC2(C)C)cc1 | x | x | x | n | x | 5.4
CCCCn1c(-c2ccc([N+](=O)[O-])cc2)n[nH]c1=S | n | n | n | 13 | n | n
COCc1cc(C)nc(OCC(=O)N/N=C/c2ccccc2O)c1C#N | n | n | n | n | n | n
O=C1C(Cl)=C(NCCN2CCCCC2)C(=O)c2ccccc21 | x | n | n | n | 18 | n
Cc1cc(C)c2c(n1)sc1c(N3CCN(CCO)CC3)ncnc12 | n | n | n | 12 | n | n
N#C/C=C1/NC(=O)c2ccccc2S1 | n | n | n | 9.1 | n | n
CCOC(=O)c1c(C)n(C)c2ccc(OCC(O)CN3CCC(C)CC3)cc12 (stereo unspecified) | n | n | n | 7.9 | n | n
O=C(NN1C(=O)/C(=C/c2ccc(O)cc2)SC1=S)c1ccccc1O | n | n | n | n | n | 4.8
CCOC(=O)c1c[nH]c2c(Cl)c(Cl)ccc2c1=O | n | n | n | n | n | n
C[C@@H]1ON(C)[C@H]2C[C@H]3c4cc(-c5ccccc5)ccc4CCN3C[C@@H]12 | n | x | x | x | x | x
O=C(NN=Cc1ccc(F)cc1)C1CC1 | n | n | n | x | n | x
CCOc1cc(/C=C/C(=O)c2ccc(OC)c(CN3CCOCC3)c2)cc(Br)c1O | n | n | n | n | n | n
COc1cccc(C(=O)Nc2nnc(CCS(=O)(=O)c3ccc(C)cc3)s2)c1 | n | n | n | 7.9 | n | n
Cc1nc2ccccn2c1-c1csc(Nc2cccc(O)c2)n1 | n | n | n | 11 | n | n
CN(C)C1(CN=Cc2cc(Cl)cc([N+](=O)[O-])c2O)CCCCC1 | n | n | n | n | n | 5.7
COc1cccc2c1cc1c(=O)n(CC(=O)NCCCN3CCN(C)CC3)nc(C)n12 | n | n | n | 10 | n | n
CCCc1cc(=O)oc2c(CNc3ccc(OCC)cc3)c(O)ccc12 | n | n | n | n | n | 5.8
COc1cccc(NS(=O)(=O)c2ccc3c(c2)C2C=CCC2C(c2ccc(C(=O)O)cc2)N3)c1 (stereo unspecified) | n | n | n | n | n | 22
Clc1nn2cnnc2c2ccccc12 | n | n | n | n | n | n
O=C(O)c1cccc(S(=O)(=O)NNc2ccccc2C(F)(F)F)c1 | n | n | n | n | n | 25
Cc1cc2c(c(=O)o1)C(CCC1CCCCC1)C(C#N)=C(N)O2 (stereo unspecified) | n | x | x | n | n | 11
SMILES | MsrA inhibitor | PKA-R1A activ | PKA-R2B act | VIM-2 inhibitor | MsrA act | IMP-1 inh
CCOC(=O)c1c[nH]c2c(C(=O)c3ccccc3)cc(Cl)cc2c1=O | n | n | n | 7.7 | n | n
O=C(CCCN1C(=O)/C(=C/c2cccs2)SC1=S)Nc1ccc(O)c(C(=O)O)c1 | x | x | x | 9.7 | x | n
COc1ccccc1Cn1c(/C=C/c2ccccc2)nc2ccccc21 | n | n | n | n | n | n
CC1=CC2=C(OC1N(C)C)c1cccc3cccc(c13)C2=O (stereo unspecified) | x | n | n | n | n | 7.3
COc1ccc(OC)c(/C=N\NC(=O)c2ccc(-c3ccccc3)cc2)c1 | n | n | n | n | n | n
Cc1cc(O)cc(=O)n1-c1cc(F)c(F)c(F)c1 | n | x | x | x | x | x
O=C(CC(CC(=O)c1ccc(Cl)cc1)c1ccccc1C(=O)O)c1ccc(Cl)cc1 | n | n | n | 11.6 | n | n
O=C(CCN1C(=O)C2C3CCC(C3)C2C1=O)Nc1cccc(Cl)c1 (stereo unspecified) | n | n | n | n | n | 5.9
O=C(COc1ccccc1CNC[C@H]1O[C@@H](n2ccc(=O)[nH]c2=O)[C@H](O)[C@@H]1O)N1CCCCC1 | n | x | x | x | n | x
COc1ccc(C(=O)c2c(C(F)(F)F)oc3c2C(=O)c2ccccc2C3=O)cc1OC | 46.8 | n | n | n | n | n
O=C(O)c1cc([N+](=O)[O-])ccc1NCc1ccccc1Cl | n | n | n | 11 | n | n
COc1cc(N2N=C(c3ccccc3)CC2c2ccccc2)c(C=O)cc1C=O (stereo unspecified) | n | n | n | n | n | n
Cc1ccc(CNc2nc(NCc3ccccc3)nc3ccsc23)c(C)c1 | n | x | x | x | n | x
CCCCn1c(SCC(=O)c2ccc3c(c2)NC(=O)CO3)nc2cc(S(N)(=O)=O)ccc21 | n | n | n | n | n | n
CC[C@]1(C(=O)OC)[C@H]2C(=O)N(C)C(=O)[C@H]2[C@H]2CN=C(SCc3ccc(C(=O)OC)cc3)N21 | n | n | n | x | n | x
Cc1cnc(NC(=O)CC2CCCC2)s1 | n | n | n | n | n | n
O=C(COC(=O)c1n[nH]c(=O)c2ccccc12)Nc1cccc(S(=O)(=O)N2CCOCC2)c1 | n | n | n | x | n | x
Cc1ccc(C=Nc2cccnc2N)cc1 | x | n | n | n | n | 4.8
CCCc1nc2sc(C(=O)OCC)c(N)c2c2c1COC(C)(C)C2 | n | n | n | n | n | 6.2
Cc1ccc2[nH]c(=O)c3cc(C(=O)NCCN4CCN(C)CC4)sc3c2c1 | n | n | n | 11.8 | n | n
O=C(COC(=O)c1cc(-c2ccc(Cl)s2)nc2ccccc12)NCc1ccco1 | 4.6 | n | n | n | n | n
COc1ccc(CNC(=O)[C@@H](Cc2ccccc2)NC(=O)[C@H]2O[C@@H](n3ccc(=O)[nH]c3=O)[C@H](O)[C@@H]2O)cc1 | n | x | x | x | x | x
CCCCn1c(N)c(Sc2ccccc2)c(=O)[nH]c1=O | n | n | n | n | n | 5.0
Cc1ccc(C(=O)N/C(=C\c2ccco2)C(=O)NCCCn2ccnc2)cc1C | n | n | n | n | n | 9.7
CCCCOc1ccc(OCCNC(=O)c2ccco2)cc1 | n | n | n | n | n | n
COc1nc(N)nc(NC(=O)c2cccs2)c1N=O | n | n | n | x | n | x
S=c1nc(C2CC2)[nH]c2ccccc12 | n | n | n | 10.7 | n | n
CC(OC(=O)c1ccco1)C(=O)Nc1ccc(Cl)cn1 (stereo unspecified) | n | n | n | n | n | n

Compound activity (PubChem)
